Columns and labels:
Rattus norvegicus [1] = test: In vivo antidiuretic activity in rats under ethanol anesthesia.; format: functional, Urine
Summary of the method: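 Rats under ethanol anesthesia, with the USP posterior pituitary reference standard as reference. Agonistic activity is expressed in units per milligram.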

Rattus norvegicus [2] = species on record: Rattus norvegicus; test: In vitro anti-oxytocic potency was evaluated in the absence of Mg2+; format: functional; conditions: read-out: pA2 (converted)
Summary of the method: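 Isolated rat uterus in medium containing no Mg2+. USP posterior pituitary reference standard used as agonist. In vitro pA2 values were derived as in Bankowski et al.; means ± SE.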

Rattus norvegicus [3] = species on record: Rattus norvegicus; test: In vitro anti-oxytocic potency was evaluated in the presence of 0.5 mM of Mg2+; format: functional; conditions: read-out: pA2 (converted)
Summary of the method: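 Isolated rat uterus in medium containing 0.5 mM Mg2+. USP posterior pituitary reference standard used as agonist. In vitro pA2 values were derived as in Bankowski et al.; means ± SE.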

Rattus norvegicus [4] = test: In vivo anti-vasopressor activity measured as the negative logarithm of the effective dose / the estimated volume of distribution (67 mL/kg); format: ADME, organism-based; conditions: read-out: pA2 (converted)
Summary of the method: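 Rats treated with phenoxybenzamine under urethane anesthesia. Pressor responses to the USP posterior pituitary standard were given intravenously. Effective dose (nmol/kg) was interpolated on a log scale; means ± SE of at least four estimates. pA2 = −log(effective dose / 67 mL/kg).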

Structure (SMILES) | Activity (Rattus norvegicus [1]) [units/mg] | Kb (Rattus norvegicus [2]) [nM] | Kb (Rattus norvegicus [3]) [nM] | Kb (Rattus norvegicus [4]) [nM]
COc1ccc(C[C@@H]2NC(=O)CC(C)(C)SSC[C@@H](C(=O)N3CCC[C@H]3C(=O)N[C@H](CCCN=C(N)N)C(=O)NCC(N)=O)NC(=O)[C@H](CC(N)=O)NC(=O)[C@H](C(C)C)NC(=O)[C@H](Cc3ccccc3)NC2=O)cc1 [listing 1 of 2 here] | 3.2 | – | – | –
CCOc1ccc(C[C@@H]2NC(=O)CC(C)(C)SSC[C@@H](C(=O)N3CCC[C@H]3C(=O)N[C@@H](CCCN=C(N)N)C(=O)NCC(N)=O)NC(=O)[C@H](CC(N)=O)NC(=O)[C@H](CCC(N)=O)NC(=O)[C@H](Cc3ccccc3)NC2=O)cc1 [listing 1 of 2 here] | – | 7.59 | 44.7 | 3.98
COc1ccc(C[C@@H]2NC(=O)CC(C)(C)SSC[C@@H](C(=O)N3CCC[C@H]3C(=O)N[C@@H](CCCN=C(N)N)C(=O)NCC(N)=O)NC(=O)[C@H](CC(N)=O)NC(=O)[C@H](C(C)C)NC(=O)[C@H](Cc3ccccc3)NC2=O)cc1 [listing 1 of 2 here] | – | 3.72 | 12.6 | 4.37
CCC1(CC)CC(=O)N[C@@H](Cc2ccc(OC)cc2)C(=O)N[C@@H](Cc2ccccc2)C(=O)N[C@@H](CCC(N)=O)C(=O)N[C@@H](CC(N)=O)C(=O)N[C@H](C(=O)N2CCC[C@H]2C(=O)NC(CCCN=C(N)N)C(=O)NCC(N)=O)CSS1 (stereo in doubt) [listing 1 of 2 here] | 0.019 | – | – | –
CCOc1ccc(C[C@@H]2NC(=O)CC(C)(C)SSC[C@@H](C(=O)N3CCC[C@H]3C(=O)N[C@@H](CCCN=C(N)N)C(=O)NCC(N)=O)NC(=O)[C@H](CC(N)=O)NC(=O)[C@H](C(C)C)NC(=O)[C@H](Cc3ccccc3)NC2=O)cc1 [listing 1 of 2 here] | – | 2.29 | 21.9 | 8.51
CCOc1ccc(C[C@@H]2NC(=O)CC(C)(C)SSC[C@@H](C(=O)N3CCC[C@H]3C(=O)N[C@H](CCCN=C(N)N)C(=O)NCC(N)=O)NC(=O)[C@H](CC(N)=O)NC(=O)[C@H](C(C)C)NC(=O)[C@H](Cc3ccccc3)NC2=O)cc1 [listing 1 of 2 here] | – | 15.1 | 26.9 | 3.47
CCC1(CC)CC(=O)N[C@@H](Cc2ccc(OC)cc2)C(=O)N[C@@H](Cc2ccccc2)C(=O)N[C@@H](C(C)C)C(=O)N[C@@H](CC(N)=O)C(=O)N[C@H](C(=O)N2CCC[C@H]2C(=O)N[C@@H](CCCN=C(N)N)C(=O)NCC(N)=O)CSS1 [listing 1 of 2 here] | 0.24 | – | – | –
CCC1(CC)CC(=O)N[C@@H](Cc2ccc(OC)cc2)C(=O)N[C@@H](Cc2ccccc2)C(=O)N[C@@H](CCC(N)=O)C(=O)N[C@@H](CC(N)=O)C(=O)N[C@H](C(=O)N2CCC[C@H]2C(=O)N[C@@H](CCCN=C(N)N)C(=O)NCC(N)=O)CSS1 [listing 1 of 2 here] | 0.066 | – | – | –
CCOc1ccc(C[C@@H]2NC(=O)CC(CC)(CC)SSC[C@@H](C(=O)N3CCC[C@H]3C(=O)N[C@H](CCCN=C(N)N)C(=O)NCC(N)=O)NC(=O)[C@H](CC(N)=O)NC(=O)[C@H](CCC(N)=O)NC(=O)[C@H](Cc3ccccc3)NC2=O)cc1 [listing 1 of 2 here] | 0.0003 | – | – | –
CCOc1ccc(C[C@@H]2NC(=O)CC(C)(C)SSC[C@@H](C(=O)N3CCC[C@H]3C(=O)N[C@H](CCCN=C(N)N)C(=O)NCC(N)=O)NC(=O)[C@H](CC(N)=O)NC(=O)[C@H](C(C)C)NC(=O)[C@H](Cc3ccccc3)NC2=O)cc1 [listing 2 of 2 here] | 0.2 | – | – | –
CCOc1ccc(C[C@@H]2NC(=O)CC(CC)(CC)SSC[C@@H](C(=O)N3CCC[C@H]3C(=O)N[C@@H](CCCN=C(N)N)C(=O)NCC(N)=O)NC(=O)[C@H](CC(N)=O)NC(=O)[C@H](C(C)C)NC(=O)[C@H](Cc3ccccc3)NC2=O)cc1 [listing 1 of 2 here] | 0.1 | – | – | –
COc1ccc(C[C@@H]2NC(=O)CC(C)(C)SSC[C@@H](C(=O)N3CCC[C@H]3C(=O)N[C@@H](CCCN=C(N)N)C(=O)NCC(N)=O)NC(=O)[C@H](CC(N)=O)NC(=O)[C@H](C(C)C)NC(=O)[C@H](Cc3ccccc3)NC2=O)cc1 [listing 2 of 2 here] | 2.9 | – | – | –
CCOc1ccc(C[C@@H]2NC(=O)CC(C)(C)SSC[C@@H](C(=O)N3CCC[C@H]3C(=O)NC(CCCN=C(N)N)C(=O)NCC(N)=O)NC(=O)[C@H](CC(N)=O)NC(=O)[C@H](CCC(N)=O)NC(=O)[C@H](Cc3ccccc3)NC2=O)cc1 (stereo in doubt) [listing 1 of 2 here] | 0.23 | – | – | –
CCC1(CC)CC(=O)N[C@@H](Cc2ccc(OC)cc2)C(=O)N[C@@H](Cc2ccccc2)C(=O)N[C@@H](CCC(N)=O)C(=O)N[C@@H](CC(N)=O)C(=O)N[C@H](C(=O)N2CCC[C@H]2C(=O)NC(CCCN=C(N)N)C(=O)NCC(N)=O)CSS1 (stereo in doubt) [listing 2 of 2 here] | – | 19.1 | 7.94 | 2.69
COc1ccc(C[C@@H]2NC(=O)CC3(CCCCC3)SSC[C@@H](C(=O)N3CCC[C@H]3C(=O)NC(CCCN=C(N)N)C(=O)NCC(N)=O)NC(=O)[C@H](CC(N)=O)NC(=O)[C@H](CCC(N)=O)NC(=O)[C@H](Cc3ccccc3)NC2=O)cc1 (stereo in doubt) | 0.23 | 28.2 | 15.5 | 3.89
CCC1(CC)CC(=O)N[C@@H](Cc2ccc(OC)cc2)C(=O)N[C@@H](Cc2ccccc2)C(=O)N[C@@H](CCC(N)=O)C(=O)N[C@@H](CC(N)=O)C(=O)N[C@H](C(=O)N2CCC[C@H]2C(=O)N[C@@H](CCCN=C(N)N)C(=O)NCC(N)=O)CSS1 [listing 2 of 2 here] | – | 11 | 6.46 | 2.95
CCOc1ccc(C[C@@H]2NC(=O)CC(C)(C)SSC[C@@H](C(=O)N3CCC[C@H]3C(=O)N[C@@H](CCCN=C(N)N)C(=O)NCC(N)=O)NC(=O)[C@H](CC(N)=O)NC(=O)[C@H](C(C)C)NC(=O)[C@H](Cc3ccccc3)NC2=O)cc1 [listing 2 of 2 here] | 0.62 | – | – | –
CCOc1ccc(C[C@@H]2NC(=O)CC(CC)(CC)SSC[C@@H](C(=O)N3CCC[C@H]3C(=O)N[C@@H](CCCN=C(N)N)C(=O)NCC(N)=O)NC(=O)[C@H](CC(N)=O)NC(=O)[C@H](CCC(N)=O)NC(=O)[C@H](Cc3ccccc3)NC2=O)cc1 [listing 1 of 2 here] | 0.035 | – | – | –
CCOc1ccc(C[C@@H]2NC(=O)CC(CC)(CC)SSC[C@@H](C(=O)N3CCC[C@H]3C(=O)N[C@H](CCCN=C(N)N)C(=O)NCC(N)=O)NC(=O)[C@H](CC(N)=O)NC(=O)[C@H](C(C)C)NC(=O)[C@H](Cc3ccccc3)NC2=O)cc1 [listing 1 of 2 here] | – | 10.5 | 12.9 | 6.46
CCOc1ccc(C[C@@H]2NC(=O)CC(CC)(CC)SSC[C@@H](C(=O)N3CCC[C@H]3C(=O)N[C@@H](CCCN=C(N)N)C(=O)NCC(N)=O)NC(=O)[C@H](CC(N)=O)NC(=O)[C@H](CCC(N)=O)NC(=O)[C@H](Cc3ccccc3)NC2=O)cc1 [listing 2 of 2 here] | – | 3.72 | 10 | 3.47
CCOc1ccc(C[C@@H]2NC(=O)CC(C)(C)SSC[C@@H](C(=O)N3CCC[C@H]3C(=O)N[C@@H](CCCN=C(N)N)C(=O)NCC(N)=O)NC(=O)[C@H](CC(N)=O)NC(=O)[C@H](CCC(N)=O)NC(=O)[C@H](Cc3ccccc3)NC2=O)cc1 [listing 2 of 2 here] | 0.59 | – | – | –
CCC1(CC)CC(=O)N[C@@H](Cc2ccc(OC)cc2)C(=O)N[C@@H](Cc2ccccc2)C(=O)N[C@@H](C(C)C)C(=O)N[C@@H](CC(N)=O)C(=O)N[C@H](C(=O)N2CCC[C@H]2C(=O)N[C@@H](CCCN=C(N)N)C(=O)NCC(N)=O)CSS1 [listing 2 of 2 here] | – | 2.57 | 11.7 | 5.13
CCC1(CC)CC(=O)N[C@@H](Cc2ccc(OC)cc2)C(=O)N[C@@H](Cc2ccccc2)C(=O)N[C@@H](C(C)C)C(=O)N[C@@H](CC(N)=O)C(=O)N[C@H](C(=O)N2CCC[C@H]2C(=O)N[C@H](CCCN=C(N)N)C(=O)NCC(N)=O)CSS1 [listing 1 of 2 here] | 0.11 | – | – | –
CCC1(CC)CC(=O)N[C@@H](Cc2ccc(OC)cc2)C(=O)N[C@@H](Cc2ccccc2)C(=O)N[C@@H](C(C)C)C(=O)N[C@@H](CC(N)=O)C(=O)N[C@H](C(=O)N2CCC[C@H]2C(=O)N[C@H](CCCN=C(N)N)C(=O)NCC(N)=O)CSS1 [listing 2 of 2 here] | – | 18.6 | 11.7 | 4.47
COc1ccc(C[C@@H]2NC(=O)CC(C)(C)SSC[C@@H](C(=O)N3CCC[C@H]3C(=O)N[C@H](CCCN=C(N)N)C(=O)NCC(N)=O)NC(=O)[C@H](CC(N)=O)NC(=O)[C@H](C(C)C)NC(=O)[C@H](Cc3ccccc3)NC2=O)cc1 [listing 2 of 2 here] | – | 31.6 | 21.4 | 14.5
CCOc1ccc(C[C@@H]2NC(=O)CC(C)(C)SSC[C@@H](C(=O)N3CCC[C@H]3C(=O)NC(CCCN=C(N)N)C(=O)NCC(N)=O)NC(=O)[C@H](CC(N)=O)NC(=O)[C@H](CCC(N)=O)NC(=O)[C@H](Cc3ccccc3)NC2=O)cc1 (stereo in doubt) [listing 2 of 2 here] | – | 14.1 | 38.9 | 5.37
CCOc1ccc(C[C@@H]2NC(=O)CC(CC)(CC)SSC[C@@H](C(=O)N3CCC[C@H]3C(=O)N[C@H](CCCN=C(N)N)C(=O)NCC(N)=O)NC(=O)[C@H](CC(N)=O)NC(=O)[C@H](CCC(N)=O)NC(=O)[C@H](Cc3ccccc3)NC2=O)cc1 [listing 2 of 2 here] | – | 70.8 | 28.8 | 4.68
CCOc1ccc(C[C@@H]2NC(=O)CC(CC)(CC)SSC[C@@H](C(=O)N3CCC[C@H]3C(=O)N[C@H](CCCN=C(N)N)C(=O)NCC(N)=O)NC(=O)[C@H](CC(N)=O)NC(=O)[C@H](C(C)C)NC(=O)[C@H](Cc3ccccc3)NC2=O)cc1 [listing 2 of 2 here] | 0.07 | – | – | –
CCOc1ccc(C[C@@H]2NC(=O)CC(CC)(CC)SSC[C@@H](C(=O)N3CCC[C@H]3C(=O)N[C@@H](CCCN=C(N)N)C(=O)NCC(N)=O)NC(=O)[C@H](CC(N)=O)NC(=O)[C@H](C(C)C)NC(=O)[C@H](Cc3ccccc3)NC2=O)cc1 [listing 2 of 2 here] | – | 7.41 | 37.2 | 3.8
